Values after ≈ are worked out from the molar mass of the structure shown. Active and inactive are the calls of the source. No cut-off for these calls is given here.
Key:
[1] = test system: Streptococcus gordonii; experiment: Antimicrobial activity against erythromycin- and streptomycin-resistant Streptococcus gordonii Tol1 harboring R483P mutation in ptsI assessed as bacterial count at 2 ug/ml after 24 hrs by macrodilution technique; type: functional
[2] = test system: Streptococcus gordonii; experiment: Antimicrobial activity against wild type streptomycin-susceptible Streptococcus gordonii harboring P483R mutation in ptsI assessed as bacterial count at 2 ug/ml after 24 hrs by macrodilution technique
[3] = test system: Streptococcus gordonii; experiment: Antimicrobial activity against […] and streptomycin-resistant Streptococcus gordonii Tol1 harboring Tol1 mutation in ptsI after 24 hrs by macrodilution assay; type: functional; settings: Tol1, 24 h
In short: (§1)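 MIC by standard broth macrodilution; streptococci grown at 37°C in BHI broth without aeration.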

[4] = test system: Streptococcus gordonii; experiment: Antimicrobial activity against wild type streptomycin-susceptible Streptococcus gordonii after 24 hrs by macrodilution method; type: functional; in short: as §1
[5] = test system: Streptococcus gordonii; experiment: Antimicrobial activity against wild type streptomycin-susceptible Streptococcus gordonii assessed as bacterial count at 2 ug/ml after 24 hrs by macrodilution method; type: functional
In short: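 Time-kill assay: exponentially growing cultures in BHI broth at 37°C without aeration. Penicillin G was added at 2 μg/ml when OD600 reached 0.2 (about 1 × 10^8 CFU/ml). Viable counts were taken on agar plates, and the result is the loss of log10 CFU/ml after 24 h of exposure.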

[6] = test system: Streptococcus gordonii; experiment: Antimicrobial activity against […] and streptomycin-resistant Streptococcus gordonii Tol1 harboring Tol1 mutation in ptsI assessed as bacterial count at 2 ug/ml after 24 hrs by macrodilution assay; type: functional
[7] = test system: Streptococcus gordonii; experiment: (§2) Antimicrobial activity against wild type streptomycin-susceptible Streptococcus gordonii infected in Wistar rat assessed as decrease in bacterial infection at 300000 U/kg, sc administered 16 hrs after infection every 12 hrs for 2 days measured within 3 days post last dose; type: functional, organism-based
In short: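 Female Wistar rats carried sterile aortic vegetations. After 24 h they were challenged i.v. with 10^7 CFU of exponential-phase streptococci in 0.5 ml saline. From 16 h post-inoculation, procaine penicillin 300,000 U/kg was given s.c. every 12 h for 2 days. Untreated controls were killed at therapy onset, and treated rats 12 h after the trough of the last dose. Vegetations were weighed and plated for CFU.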

[8] = test system: Streptococcus gordonii; experiment: (§3) Antimicrobial activity against penicillin- and streptomycin-resistant Streptococcus gordonii Tol1 harboring Tol1 mutation infected in Wistar rat assessed as protection against bacterial infection at 300000 U/kg, sc administered 16 hrs after infection every 12 hrs for 2 days measured within 3 days post last dose; type: functional, organism-based
[9] = test system: Streptococcus gordonii; experiment: Antimicrobial activity against wild type streptomycin-susceptible Streptococcus gordonii harboring […] mutation in ptsI assessed as decrease in [14C]glucose uptake at 2 ug/ml after 60 mins by liquid scintillation counting; type: functional, organism-based
In short: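 Cells grown in BHI to OD550 ca 0.3, exposed to 2 μg/ml penicillin for 20, 40 or 60 min, washed in PBS-5 mM MgCl2, preincubated 10 min at 35°C; uptake started with [14C]glucose (600 dpm/nmol), aliquots diluted in cold stopping buffer, filtered on glass fibre, counted by liquid scintillation; 4°C high-dilution adsorption control.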

[10] = test system: Streptococcus gordonii; experiment: as §2, with “gordonii harboring […] mutation in ptsI” for “gordonii”; type: functional, organism-based
[11] = test system: Streptococcus gordonii; experiment: Antimicrobial activity against wild type streptomycin-susceptible Streptococcus gordonii assessed as decrease in [14C]glucose uptake at 2 ug/ml after 60 mins by liquid scintillation counting; type: functional, organism-based
In short: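 Cells were grown in BHI to OD550 of about 0.3, then exposed to penicillin at 2 μg/ml for 20, 40 or 60 min. They were washed in PBS-5 mM MgCl2, concentrated, and preincubated for 10 min at 35°C. Uptake was started with 20 mM stock [14C]glucose (600 dpm/nmol). Timed aliquots went into cold stop buffer, were filtered on glass fiber, and were counted by scintillation. A 4°C high-dilution sample corrected for nonspecific binding.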

[12] = test system: Streptococcus gordonii; experiment: as §3, with “against erythromycin-” for “against penicillin-”, “harboring R483P” for “harboring Tol1”, “mutation in ptsI” for “mutation”; type: functional, organism-based

| Structure (SMILES) | Activity [1] | Activity [2] | MIC [3] | MIC [4] | Activity [5] | Activity [6] | inhibition [7] | inhibition [8] | inhibition [9] | inhibition [10] | inhibition [11] | Activity [12] |
| --- | --- | --- | --- | --- | --- | --- | --- | --- | --- | --- | --- | --- |
| C[C@@H](O)[C@H]1C(=O)N2C(C(=O)O)=C(SCCNC=N)C[C@H]12 [IMIPENEM ANHYDROUS] | 5.3 log10CFU/ml | 2.1 log10CFU/ml | 4 ng/mL (≈ 0.0134 µM) | 4 ng/mL (≈ 0.0134 µM) | 6.1 log10CFU/ml | 2 log10CFU/ml | – | – | – | – | – | – |
| CC1(C)S[C@@H]2[C@H](NC(=O)Cc3ccccc3)C(=O)N2[C@H]1C(=O)O [PENICILLIN G] | 3.9 log10CFU/ml | 0.7 log10CFU/ml | 8 ng/mL (≈ 0.0239 µM) | 8 ng/mL (≈ 0.0239 µM) | 4.5 log10CFU/ml | 0.6 log10CFU/ml | Active | inactive | Active | inactive | Active | Active |

From ChEMBL document CHEMBL1212757, “A single mutation in enzyme I of the sugar phosphotransferase system confers penicillin tolerance to Streptococcus gordonii” (2010)
